Calls of active or inactive are those of the source. No cut-off for these calls is given here.
Tests used:
Lanosterol synthase [1] = target: T1, Lanosterol synthase (Homo sapiens, UniProt P48449); experiment: Inhibition of human oxidosqualene cyclase expressed in Pichia pastoris cells
T1 sequence (P48449 whole entry): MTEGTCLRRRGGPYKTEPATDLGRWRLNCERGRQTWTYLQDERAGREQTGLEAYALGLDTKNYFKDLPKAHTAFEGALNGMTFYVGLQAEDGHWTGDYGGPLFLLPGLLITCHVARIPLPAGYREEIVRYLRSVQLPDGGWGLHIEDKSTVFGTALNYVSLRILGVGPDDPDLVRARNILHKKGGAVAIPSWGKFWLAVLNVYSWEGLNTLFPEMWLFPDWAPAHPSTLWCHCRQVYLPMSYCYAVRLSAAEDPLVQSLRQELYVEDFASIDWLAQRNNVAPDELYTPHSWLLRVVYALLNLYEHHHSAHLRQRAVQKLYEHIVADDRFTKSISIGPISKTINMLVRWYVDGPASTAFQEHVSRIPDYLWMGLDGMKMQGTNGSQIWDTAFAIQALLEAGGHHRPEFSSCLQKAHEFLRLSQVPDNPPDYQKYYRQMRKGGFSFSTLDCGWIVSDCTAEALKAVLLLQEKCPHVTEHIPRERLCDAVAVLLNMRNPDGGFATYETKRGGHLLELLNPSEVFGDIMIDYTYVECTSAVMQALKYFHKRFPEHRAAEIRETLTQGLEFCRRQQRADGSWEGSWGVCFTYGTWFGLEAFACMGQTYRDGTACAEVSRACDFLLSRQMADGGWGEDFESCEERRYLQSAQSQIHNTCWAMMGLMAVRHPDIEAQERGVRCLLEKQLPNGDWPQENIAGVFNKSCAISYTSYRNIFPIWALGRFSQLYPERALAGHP

[2] = target: T2, Lanosterol synthase ERG7 (Saccharomyces cerevisiae S288c) (UniProt P38604); experiment: Inhibition of Saccharomyces cerevisiae oxidosqualene cyclase at 10 uM
T2 sequence (whole entry): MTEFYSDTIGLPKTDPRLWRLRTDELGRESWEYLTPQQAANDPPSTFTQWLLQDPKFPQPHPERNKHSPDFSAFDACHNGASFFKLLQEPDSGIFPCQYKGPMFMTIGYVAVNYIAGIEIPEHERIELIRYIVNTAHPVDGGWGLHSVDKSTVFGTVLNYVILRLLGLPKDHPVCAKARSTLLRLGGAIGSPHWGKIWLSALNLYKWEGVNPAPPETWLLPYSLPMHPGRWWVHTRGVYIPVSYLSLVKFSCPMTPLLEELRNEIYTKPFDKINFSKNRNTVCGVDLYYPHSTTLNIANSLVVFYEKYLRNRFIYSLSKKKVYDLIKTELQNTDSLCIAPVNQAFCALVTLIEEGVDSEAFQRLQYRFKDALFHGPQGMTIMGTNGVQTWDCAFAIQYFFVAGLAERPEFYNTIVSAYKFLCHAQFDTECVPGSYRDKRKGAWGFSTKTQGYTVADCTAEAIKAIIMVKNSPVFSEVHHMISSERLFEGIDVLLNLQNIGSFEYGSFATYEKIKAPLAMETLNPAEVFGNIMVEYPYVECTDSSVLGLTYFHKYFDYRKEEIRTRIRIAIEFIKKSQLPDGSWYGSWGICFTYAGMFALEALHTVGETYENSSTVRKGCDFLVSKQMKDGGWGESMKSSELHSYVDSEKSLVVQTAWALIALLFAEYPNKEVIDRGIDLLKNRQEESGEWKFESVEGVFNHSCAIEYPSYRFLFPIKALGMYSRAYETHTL

[3] = Inhibition of Trypanosoma cruzi oxidosqualene cyclase
NIH3T3 [4] = experiment: Inhibition of sterol biosynthesis in Swiss Albino mouse 3T3 cells assessed as incorporation of [2-14C]acetate in lanosterol at 1 uM; assay type: functional; set-up: scale not given: the % may be the effect or the level left
Procedure, shortened: (§1)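 3T3 fibroblasts (7×10^4 cells) were grown 24 h in DMEM with 10% lipid-depleted serum, then preincubated 3 h with inhibitor. [2-14C]acetate (1 uCi/well) was added for a further 3 h. Cells were lysed in 0.1 N NaOH and saponified in methanolic KOH (1 h, 80 °C). Nonsaponifiable lipids were extracted and separated by TLC against sterol standards. Label is given as % of total radioactivity in sterols, mean ± SD of two experiments in duplicate.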

Lanosterol synthase [5] = target: T3, Lanosterol synthase (Pneumocystis carinii, UniProt Q96WJ0); experiment: Inhibition of Pneumocystis carinii oxidosqualene cyclase
T3 sequence (Q96WJ0 whole entry): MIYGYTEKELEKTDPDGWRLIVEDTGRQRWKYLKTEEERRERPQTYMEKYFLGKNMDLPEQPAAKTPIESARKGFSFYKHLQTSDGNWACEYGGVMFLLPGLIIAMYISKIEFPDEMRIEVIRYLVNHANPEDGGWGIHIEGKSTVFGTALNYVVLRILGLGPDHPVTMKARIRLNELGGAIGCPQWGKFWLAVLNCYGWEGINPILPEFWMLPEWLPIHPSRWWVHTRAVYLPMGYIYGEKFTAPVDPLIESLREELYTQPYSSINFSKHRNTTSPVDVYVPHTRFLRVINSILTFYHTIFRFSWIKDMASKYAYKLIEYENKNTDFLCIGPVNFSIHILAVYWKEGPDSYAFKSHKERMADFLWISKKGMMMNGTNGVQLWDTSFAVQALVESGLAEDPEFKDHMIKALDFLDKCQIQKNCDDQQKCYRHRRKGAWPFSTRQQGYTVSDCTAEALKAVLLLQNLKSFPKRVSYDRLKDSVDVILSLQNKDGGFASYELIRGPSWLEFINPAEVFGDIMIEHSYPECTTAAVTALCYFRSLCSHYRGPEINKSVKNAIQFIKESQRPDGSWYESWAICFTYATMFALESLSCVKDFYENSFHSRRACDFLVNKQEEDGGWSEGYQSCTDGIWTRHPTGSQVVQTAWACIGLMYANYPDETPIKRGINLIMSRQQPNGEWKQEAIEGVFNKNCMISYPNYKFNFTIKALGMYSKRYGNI

NIH3T3 [6] = experiment: Inhibition of sterol biosynthesis in Swiss Albino mouse 3T3 cells assessed as incorporation of [2-14C]acetate in 2,3-oxidosqualene at 1 uM; assay type: functional; set-up: scale not given: the % may be the effect or the level left; procedure, shortened: as §1
NIH3T3 [7] = experiment: Inhibition of sterol biosynthesis in Swiss Albino mouse 3T3 cells assessed as incorporation of [2-14C]acetate in squalene at 1 uM; assay type: functional; set-up: scale not given: the % may be the effect or the level left; procedure, shortened: as §1
NIH3T3 [8] = experiment: Inhibition of sterol biosynthesis in Swiss Albino mouse 3T3 cells assessed as incorporation of [2-14C]acetate in […]-dioxidosqualene at 1 uM; assay type: functional; set-up: scale not given: the % may be the effect or the level left; procedure, shortened: as §1
NIH3T3 [9] = experiment: Inhibition of sterol biosynthesis in Swiss Albino mouse 3T3 cells assessed as incorporation of [2-14C]acetate in cholesterol at 1 uM; assay type: functional; set-up: scale not given: the % may be the effect or the level left; procedure, shortened: as §1
Lanosterol synthase ERG7 = target: T4, Lanosterol synthase ERG7 (Saccharomyces cerevisiae S288c, UniProt P38604); experiment: Inhibition of Saccharomyces cerevisiae oxidosqualene cyclase
T4 sequence (P38604 whole entry): T2 sequence (whole entry)

[10] = target: T5, Lanosterol synthase (Pneumocystis carinii) (UniProt Q96WJ0); experiment: Inhibition of Pneumocystis carinii oxidosqualene cyclase at 10 uM
T5 sequence (whole entry): T3 sequence (Q96WJ0 whole entry)

NIH3T3 [11] = experiment: Inhibition of sterol biosynthesis in Swiss Albino mouse 3T3 cells assessed as decrease in incorporation of [2-14C]acetate in cholesterol at 50 uM; assay type: functional; set-up: scale not given: the % may be the effect or the level left; procedure, shortened: as §1
Trypanosoma cruzi = experiment: Inhibition of Trypanosoma cruzi oxidosqualene cyclase at 10 uM
[12] = target: T6, Lanosterol synthase (Homo sapiens) (UniProt P48449); experiment: Inhibition of human oxidosqualene cyclase expressed in Pichia pastoris cells at 10 uM
T6 sequence (whole entry): T1 sequence (P48449 whole entry)

Row | SMILES | IC50 (Lanosterol synthase [1]) [nM] | inhibition [2] [%] | IC50 [3] [nM] | Activity (NIH3T3 [4]) [%] | IC50 (Lanosterol synthase [5]) [nM] | Activity (NIH3T3 [6]) [%] | Activity (NIH3T3 [7]) [%] | Activity (NIH3T3 [8]) [%] | Activity (NIH3T3 [9]) [%] | IC50 (Lanosterol synthase ERG7) [nM] | inhibition [10] [%] | Activity [2] | Activity (NIH3T3 [11]) [%] | inhibition (Trypanosoma cruzi) [%] | inhibition [12] [%]
1 | C/C(=C\COCCCc1ccc(-c2ccccc2)cc1)CC/C=C(\C)CCCN(C)C | 4500 | < 20 | 7400 | 6.4 | 1700 | 17.5 | 4.9 | 18 | 53.2 | – | – | – | – | – | –
2 | C/C(=C\COCCCc1ccccc1)CC/C=C(\C)CCCN(C)C | 1100 | – | 470 | 5.5 | 330 | 27.9 | 5.5 | 30.4 | 31.3 | 450 | – | – | – | – | –
3 | C/C(=C\CO)CC/C=C(\C)CCCN(C)C | – | – | – | 2.5 | – | 3.9 | 4.1 | 1.3 | 88.2 | – | < 20 | inactive | 30 | < 20 | < 20
4 | C/C(=C\COCCCc1ccccc1)CC/C=C(\C)CCC(=O)N(C)C | – | – | – | 3.2 | – | 4.6 | 4.8 | 2.8 | 84.6 | – | < 20 | – | >50 | < 20 | < 20
5 | C/C(=C\COCCCc1cccc2ccccc12)CC/C=C(\C)CCCN(C)C | – | – | – | 5 | 10000 | 12.5 | 6.6 | 3.2 | 72.7 | – | – | inactive | 30 | < 20 | < 20
6 | CCCCCCOC/C=C(\C)CC/C=C(\C)CCCN(C)C | 850 | – | 2700 | 7.9 | 360 | 29.6 | 4.6 | 22.3 | 35.5 | 1780 | – | – | – | – | –

From ChEMBL document CHEMBL1138372, “Design, synthesis, and biological evaluation of new (2E,6E)-10-(dimethylamino)-3,7-dimethyl-2,6-decadien-1-ol ethers as inhibitors of human and Trypanosoma cruzi oxidosqualene cyclase” (Bioorg Med Chem Lett, 2007)
